Key:
[1] = tested on: Wild type A. thaliana (WT); test: Dicamba tolerance trait test, wild type plants; assay type: in vivo, Arabidopsis thaliana; conditions: sprayed at 500 μM
In short: (§1)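 Wild-type plants or a homozygous dicamba-tolerant transgenic line (DMOc) were sprayed with test compound or the parent acid at 500 μM.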

[2] = tested on: A. thaliana; test: Herbicidal activity assay on soil-grown A. thaliana; assay type: in vivo, Arabidopsis thaliana; conditions: for pre-emergent inhibition: pre-emergence treatment; for pre-emergent inhibition / post-emergent inhibition: assessed on day 16; for post-emergent inhibition: treatments three and six days after germination
In short: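 Test compounds were applied to A. thaliana across 125 μM–2 mM, either pre-emergence or post-emergence.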

[3] = tested on: transgenic line of A. thaliana, modified with a synthetic dicamba monooxygenase from Stenotrophomonas maltophilia; test: Dicamba tolerance trait test, dicamba-tolerant transgenic line; assay type: in vivo, Arabidopsis thaliana; conditions: sprayed at 500 μM, DMOc line
In short: as §1

[4] = HPLC determination of dicamba formation in water; assay type: physicochemical; conditions: for % Dicamba: integration of dicamba as percentage of all peaks at 220 nm

Question: For 6-O-dicamba-D-glucose [Compound 2], which “growth effect on wild-type” value [1] is on record?
Answer: Its value is “herbicidal”.

Question: And the “relative post-emergent herbicidal efficacy among conjugates” value ([2]; post-emergence, comparison between carbohydrate conjugates (Fig. 5))?
Answer: The value was “most active”.

Question: What about the “growth effect on dicamba-tolerant transgenic line” value [3] of the same compound?
Answer: The value was “no growth symptoms”.

Question: What about the “% Dicamba” value ([4]; 1 day) of the same compound?
Answer: Its value is 0.1%.

Question: What about the “% Dicamba” value ([4]; 7 days) of the same compound?
Answer: Its value is 0.1%.

Question: What about the “% Dicamba” value ([4]; 28 days) of the same compound?
Answer: The value was 0.5%.

Question: And the “relative stability to hydrolysis among glucose isomers 1–5” value ([4]; HPLC)?
Answer: The value was “most stable”.

Question: With `COc1c(Cl)ccc(Cl)c1C(=O)O` [Dicamba, 3,6-dichloro-2-methoxybenzoic acid] as the compound, how does the “growth effect on wild-type” value [1] read?
Answer: Its value is “herbicidal”.

Question: And the pre-emergent inhibition ([2]; 125 μM)?
Answer: Its pre-emergent inhibition is “weak”.

Question: And the post-emergent inhibition ([2]; 125 μM)?
Answer: Its post-emergent inhibition is “moderate”.

Question: And the post-emergent inhibition ([2]; 500 μM)?
Answer: Its post-emergent inhibition is “strong”.

Question: What about the pre-emergent inhibition ([2]; 1 mM) of the same compound?
Answer: Its pre-emergent inhibition is “strong”.

Question: What about the “growth effect on dicamba-tolerant transgenic line” value [3] of the same compound?
Answer: Its value is “no growth symptoms”.
